Measurements collected from several papers.
Target: Vascular endothelial growth factor receptor 3 (FLT4, Homo sapiens, UniProt P35916)

SMILES | test | conditions | remaining binding
F[C@@H]1CCN(c2nccc(-c3cnn4ncccc34)n2)C1 | binding | 1 µM | 90%
N#Cc1ccc(Nc2ccc3[nH]c(=O)[nH]c3c2)c(Cl)c1 | cell-free assay, competition with immobilised ligand | 1 µM | 100%
C[C@@H](c1ccc(-n2cnc3c(N)ncnc32)cc1)N1CCc2nn(C)c(Cc3ccccc3)c2C1=O | binding, competition with immobilised ligand | 0.1 µM | 91%
C=CC(=O)Nc1cccc(CN2C(=O)N(c3c(Cl)c(OC)cc(OC)c3Cl)Cc3cnc(NCCCCN(CC)CC)nc32)c1 | cell-free assay, competition with immobilised ligand | 10 µM | 0.2%
COc1ncc2cc3ccccc3nc2c1C#N | cell-free assay, competition with immobilised ligand | 5 µM | 96%
CCS(=O)(=O)c1cc2cc(C[C@](O)(CC(C)(C)c3ccc(F)cc3C(N)=O)C(F)(F)F)[nH]c2cn1 | cell-free assay, competition with immobilised ligand | 1 µM | 95%
O=C(Nc1c[nH]nc1C(=O)NC1CCNCC1)c1cc(F)cc(F)c1 | binding, competition with immobilised ligand | 1 µM | 100%
C[C@H]1CCN(c2nccc(-c3cnn4ncccc34)n2)C1 | binding | 1 µM | 100%
CC(C)CC(=O)N1CCc2nc(-c3ccc(Br)cc3)nc(N(C)Cc3ccccc3)c2C1 | cell-free assay, competition with immobilised ligand | 0.1 µM | 100%
Nc1ncc2c(n1)-c1c([nH]c3ccc(C#CC4CC4)cc13)CCCC2 | binding, competition with immobilised ligand | 1 µM | 100%
c1cncc(-c2cccc(Nc3nccc(NC4CCCCC4)n3)c2)c1 | binding, competition with immobilised ligand | 10 µM | 18%
O=C(c1ccc(Nc2ncc(Cl)c(-c3ccc(Cl)s3)n2)cc1)N1CCC(N2CCCC2)CC1 | binding, competition with immobilised ligand | 1 µM | 0.15%
C=CC(=O)N1CCC(C(=O)NCC(=O)N2CCN(c3nc(-c4cnc(N)nc4C(F)F)nc(N4CCOCC4)n3)CC2)CC1 | binding, competition with immobilised ligand | 1 µM | 96%
N[C@@H]1CCN(c2nccc(-c3cnn4ncccc34)n2)C1 | binding | 1 µM | 100%
O=C(NCCCN1CCOCC1)c1ccc(Nc2nccc(-c3cc4ccccc4s3)n2)cc1 | binding, competition with immobilised ligand | 1 µM | 50%
CNC(=O)[C@@H]1CC[C@@H](n2c(-c3ccc4cnccc4c3)nc3ccc(C(=O)NCc4cccc(C(N)=O)c4)cc32)C1 | binding, competition with immobilised ligand | 1 µM | 100%
c1cnn2ncc(-c3ccnc(N4CCC45COC5)n3)c2c1 | binding | 1 µM | 92%
CNCc1ccccc1-c1csc([C@H](C)Nc2nc(C)nc3cc(OC)c(OC)cc23)c1 | cell-free assay, competition with immobilised ligand | 1 µM | 100%
CN(CCCC(F)(F)F)c1nccc(-c2cnn3ncccc23)n1 | binding | 1 µM | 100%
CCCOc1ccc([C@@H]2[C@@H](C(=O)O)[C@H](c3ccc4c(c3)OCO4)CN2CC(=O)Nc2c(CC)cccc2CC)cc1 | cell-free assay, competition with immobilised ligand | 1 µM | 100%
CN(C)c1ncc(F)c(-c2cnn3ncccc23)n1 | binding | 1 µM | 86%
CC(=O)c1c(NS(C)(=O)=O)c2cc(-c3ccc(Cl)cc3)c(-c3ccc(Cl)cc3Cl)nc2n(C)c1=O | cell-free assay, competition with immobilised ligand | 1 µM | 100%
O=C(NCCCN1CCOCC1)c1ccc(Nc2ncc(Cl)c(-c3ccc(Cl)s3)n2)cc1 | binding, competition with immobilised ligand | 1 µM | 0.7%
